MIC and IC30 data for 13 compounds are collected here from ChEMBL document CHEMBL1153008, “Synthesis and antitubercular activity of novel 4-substituted imidazolyl-2,6-dimethyl-N3,N5-bisaryl-1,4-dihydropyridine-3,5-dicarboxamides” (2009).

What all share (type): functional
Experiment [1] deals with Mycobacterium tuberculosis. Kind of experiment: Antitubercular activity against Mycobacterium tuberculosis H37Rv ATCC 27294 after 21 days by agar proportion method. The following applies: H37Rv ATCC 27294, 504 h. An outline of the steps:
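Agar proportion method on Middlebrook 7H10 tubes against rifampicin/isoniazid-susceptible H37Rv. Inoculum: 4–7 day 7H9 broth culture at 37 °C, adjusted to McFarland no. 1, then diluted 10^-2 and 10^-4; 0.1 mL per tube. Incubated 21 days at 37 °C under 5–7% CO2. Colonies counted and compared with drug-free control. Two independent measurements.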

Another experiment relates to Jurkat. Kind of experiment: Cytotoxicity against human Jurkat cells by MTT assay.
For a further experiment, the system named is HeLa. Kind of experiment: Cytotoxicity against human HeLa cells by MTT assay.
The test system of a further experiment is Raji. Kind of experiment: Cytotoxicity against human Raji cells by MTT assay.
A short description of experiment [2]: Cytotoxicity against human Kga1 cells by MTT assay.

In brackets after ≈: the same amount, converted by molar mass.

Regarding `CSc1ncc(C2C(C(=O)Nc3ccc(Br)cc3)=C(C)NC(C)=C2C(=O)Nc2ccc(Br)cc2)n1Nc1ccccc1`, in experiment [1], the MIC is more than 16 µg/mL.

As to `CSc1ncc(C2C(C(=O)Nc3ccc(Cl)cc3)=C(C)NC(C)=C2C(=O)Nc2ccc(Cl)cc2)n1Nc1ccccc1`, in experiment [1], the MIC is more than 16 µg/mL.

As for `CO[C@H]1/C=C/O[C@@]2(C)Oc3c(C)c(O)c4c(O)c(c(/C=N/N5CCN(C)CC5)c(O)c4c3C2=O)NC(=O)/C(C)=C\C=C\[C@H](C)[C@H](O)[C@@H](C)[C@@H](O)[C@@H](C)[C@H](OC(C)=O)[C@@H]1C` [RIFAMPIN], the MIC in experiment [1] turned out to be 1 µg/mL (≈ 1.22 µM).

For the compound `CSc1ncc(C2C(C(=O)Nc3ccc(Cl)cc3)=C(C)NC(C)=C2C(=O)Nc2ccc(Cl)cc2)n1Cc1ccccc1`, the IC30 was 12.3 µg/mL (≈ 19.9 µM) with Jurkat, more than 100 µg/mL in the experiment with HeLa, 85.1 µg/mL (≈ 138 µM) in the experiment on Raji and 58.9 µg/mL (≈ 95.2 µM) in experiment [2].

In the case of `CSc1ncc(C2C(C(=O)Nc3cccnc3)=C(C)NC(C)=C2C(=O)Nc2cccnc2)n1Nc1ccccc1`, in experiment [1], the MIC was more than 16 µg/mL.

For the compound `CSc1ncc(C2C(C(=O)Nc3ccccn3)=C(C)NC(C)=C2C(=O)Nc2ccccn2)n1Cc1ccccc1`, the IC30 is 43.6 µg/mL (≈ 79.1 µM) in the experiment on Jurkat, more than 100 µg/mL in the experiment with HeLa, 60.2 µg/mL (≈ 109 µM) in the experiment with Raji and 19.1 µg/mL (≈ 34.5 µM) in experiment [2].

As for `NNC(=O)c1ccncc1` [ISONIAZID], the MIC in experiment [1] turned out to be 0.2 µg/mL (≈ 1.46 µM).

For the compound `CSc1ncc(C2C(C(=O)Nc3ccccc3Cl)=C(C)NC(C)=C2C(=O)Nc2ccccc2Cl)n1Nc1ccccc1`, the IC30 is 7.76 µg/mL (≈ 12.5 µM) in the experiment on Jurkat, more than 100 µg/mL with HeLa, 43.6 µg/mL (≈ 70.5 µM) in the experiment with Raji and more than 100 µg/mL in experiment [2]. Moreover, in experiment [1], the MIC is more than 16 µg/mL.

Regarding `CSc1ncc(C2C(C(=O)Nc3cccc(Cl)c3)=C(C)NC(C)=C2C(=O)Nc2cccc(Cl)c2)n1Cc1ccccc1`, the IC30 in the experiment on Jurkat is 47.9 µg/mL (≈ 77.4 µM); with HeLa, more than 100 µg/mL; in the experiment with Raji it was 69.2 µg/mL (≈ 112 µM); in experiment [2] it was 26.3 µg/mL (≈ 42.5 µM).

Consider `CSc1ncc(C2C(C(=O)Nc3cccnc3)=C(C)NC(C)=C2C(=O)Nc2cccnc2)n1Cc1ccccc1`, for which the IC30 with Jurkat was determined as 37.1 µg/mL (≈ 67.3 µM); in the experiment on HeLa it was 91.2 µg/mL (≈ 165 µM); with Raji, 75.8 µg/mL (≈ 137 µM); in experiment [2], 27.5 µg/mL (≈ 49.9 µM).

With `CSc1ncc(C2C(C(=O)Nc3ccccn3)=C(C)NC(C)=C2C(=O)Nc2ccccn2)n1Nc1ccccc1`, the 30% effect concentration (IC30) with Jurkat is 13.5 µg/mL (≈ 24.4 µM); with HeLa, 67.6 µg/mL (≈ 122 µM); with Raji, more than 100 µg/mL; in experiment [2], more than 100 µg/mL. The compound further had an MIC in experiment [1] of more than 16 µg/mL.

Regarding `COc1cccc2c1C(=O)c1c(O)c3c(c(O)c1C2=O)C[C@@](O)(C(=O)CO)C[C@@H]3O[C@H]1C[C@H](N)[C@H](O)[C@H](C)O1` [DOXORUBICIN], the results for the IC30 in the experiment on Jurkat and in the experiment on Raji were 2.13 µg/mL (≈ 3.92 µM) and 1.51 µg/mL (≈ 2.78 µM), respectively.

Consider `CSc1ncc(C2C(C(=O)Nc3cccc(Cl)c3)=C(C)NC(C)=C2C(=O)Nc2cccc(Cl)c2)n1Nc1ccccc1`, for which, in experiment [1], the minimum inhibitory concentration (MIC) was more than 16 µg/mL.
